Key:
[1] = folding enthalpy; higher = less favourable; fluorescence melt of hairpins on a sequencing array, two-state fit; details: sodium 0.088 M
Summary of the method: (§1)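 With Cy3 and quencher oligos annealed, library hairpins on a sequenced MiSeq flow cell were imaged for Cy3 fluorescence in 50 mM Na-HEPES pH 8.0, 25 mM NaCl, in 2.5 °C steps up to 60 °C. Melting temperature and folding enthalpy were derived from bootstrapped two-state fits of signals normalised to pre-quench Cy3 and to control constructs. Four replicates were combined by inverse variance, with fitted temperatures raised by 9.35 °C to match UV melts.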

[2] = melting temperature; fluorescence melt of hairpins on a sequencing array, two-state fit, raised by 9.35 °C to match UV melts; details: sodium 0.088 M
Summary of the method: as §1

Row | Sequence | folding enthalpy [1] | Tm [2]
1 | GTGCTGCGAAAGCATCAC (((.(((....))).))) | -31.9 kcal/mol | 52 °C
2 | GTGCTGGGAAACCGGCAC ((((.((....)).)))) | -41.1 kcal/mol | 61 °C
3 | GTGCTGTCGAAAGACCAC (((..(((....)))))) | -13.1 kcal/mol | 45.4 °C
4 | GTGCTTCGAAAGAACCAC (((.(((....))).))) | -27.8 kcal/mol | 34.8 °C
5 | GTGCTTGGAAACGAGCAC (((((.(....).))))) | -40.1 kcal/mol | 55.5 °C
6 | GTGCTTTCGAAAGAACAC (((..(((....)))))) | -19.8 kcal/mol | 36.7 °C
7 | GTGGAAGGAAACTCCCAC ((((.((....)).)))) | -36.2 kcal/mol | 38.6 °C
8 | GTGGAAGGAAACTTCTGC (..((((....))))..) | -14.4 kcal/mol | 34.1 °C
9 | GTGGACCCGAAAGGGCAC (((..(((....)))))) | -16.6 kcal/mol | 49.3 °C
10 | GTGGACGAAAGTCCGCAC ((((((....)))..))) | -11.8 kcal/mol | 55.7 °C
11 | GTGGACGAAAGTCGGCAC ((((((....)))..))) | -15.5 kcal/mol | 39.8 °C
12 | GTGGACGGAAACGTTCGC (.(.(((....))).).) | -26.6 kcal/mol | 45 °C
13 | GTGGAGCGAAAGCTACAC (((.(((....))).))) | -30.8 kcal/mol | 68.2 °C
14 | GTGGAGCGAAAGCTGCAC (((.(((....))).))) | -34 kcal/mol | 62.4 °C
15 | GTGGAGGAAACTCCAC ((((((....)))))) | -35.2 kcal/mol | 60.1 °C
16 | GTGGAGGGAAACCTCCGC (.(((((....))))).) | -37.6 kcal/mol | 56.2 °C
17 | GTGGATACGAAAGTACAC (((..(((....)))))) | -13.5 kcal/mol | 36.8 °C
18 | GTGGATGGAAACATCCAC (((((((....))))))) | -50.1 kcal/mol | 65.1 °C
19 | GTGGATGGAAACATCTAC ((.((((....)))).)) | -31 kcal/mol | 46.8 °C
20 | GTGGATGGAAACATCTGC (..((((....))))..) | -23 kcal/mol | 37.6 °C
21 | GTGGCACGAAAGTGCAC (((.(((....)))))) | -11 kcal/mol | 52.1 °C
22 | GTGGCAGGAAACCGCCAC (((((.(....).))))) | -46.8 kcal/mol | 55.9 °C
23 | GTGGCAGGAAACTGCTGC (..((((....))))..) | -17.4 kcal/mol | 44.2 °C

Row | Sequence | folding enthalpy [1] | Tm [2]
24 | GTGGCAGGAAACTGTCGC (.(.(((....))).).) | -27.3 kcal/mol | 45.7 °C
25 | GTGGCATCGAAAGATCAC (((..(((....)))))) | -12.8 kcal/mol | 34.2 °C
26 | GTGGCCCGAAAGGGCAC (((.(((....)))))) | -10.3 kcal/mol | 62 °C
27 | GTGGCCGAAAGGCAACAC ((((((....)))..))) | -13.3 kcal/mol | 55.5 °C
28 | GTGGCCGAAAGGCCCAC ((((((....))).))) | -10.5 kcal/mol | 57.5 °C
29 | GTGGCCGAAAGGCCCCAC ((((((....)))..))) | -5.99 kcal/mol | 38.1 °C
30 | GTGGCCGAAAGGCGGCAC ((((((....)))..))) | -13.8 kcal/mol | 46.7 °C
31 | GTGGCCGAAAGGCTCAC ((((((....))).))) | -16.2 kcal/mol | 54.9 °C
32 | GTGGCCGGAAACAGCCAC (((((.(....).))))) | -47.6 kcal/mol | 54.5 °C
33 | GTGGCGCCGAAAGGCCAC (((..(((....)))))) | -13.8 kcal/mol | 57.8 °C
34 | GTGGCGGGAAACCGTCGC (.(.(((....))).).) | -24.9 kcal/mol | 50.5 °C
35 | GTGGCGTCGAAAGACCAC (((..(((....)))))) | -12.9 kcal/mol | 44.5 °C
36 | GTGGGCGAAAGCCCCCAC ((((((....)))..))) | -7.28 kcal/mol | 38.7 °C
37 | GTGGGCGAAAGCCCTCAC ((((((....)))..))) | -8.43 kcal/mol | 39.5 °C
38 | GTGGGCGAAAGCCGCCAC ((((((....)))..))) | -13.3 kcal/mol | 42.3 °C
39 | GTGGGCGAAAGCCTCAC ((((((....))).))) | -15.5 kcal/mol | 51.9 °C
40 | GTGGGCGAAAGCCTGCAC ((((((....)))..))) | -12.4 kcal/mol | 45.3 °C
41 | GTGGTACGAAAGTACAC (((.(((....)))))) | -15 kcal/mol | 49.7 °C
42 | GTGGTAGGAAACTATCAC (((.(((....))).))) | -28.4 kcal/mol | 44.4 °C
43 | GTGGTCCGAAAGGACAC (((.(((....)))))) | -12.8 kcal/mol | 53.2 °C
44 | GTGGTCGAAAGACATCAC ((((((....)))..))) | -14.3 kcal/mol | 34.2 °C
45 | GTGGTCGAAAGACGACAC ((((((....)))..))) | -15.4 kcal/mol | 47.2 °C
46 | GTGGTCGAAAGACGTCAC ((((((....)))..))) | -13.5 kcal/mol | 36.2 °C

Row | Sequence | folding enthalpy [1] | Tm [2]
47 | GTGGTCGAAAGACTGCAC ((((((....)))..))) | -14.7 kcal/mol | 40.8 °C
48 | GTGGTCGGAAACAACCAC (((((.(....).))))) | -29.4 kcal/mol | 45.4 °C
49 | GTGGTCGGAAACGACTGC (..((((....))))..) | -14.3 kcal/mol | 49.5 °C
50 | GTGGTCGGAAACGATCAC (((.(((....))).))) | -44.6 kcal/mol | 55.7 °C
51 | GTGGTGACGAAAGTCCAC (((..(((....)))))) | -19 kcal/mol | 45.6 °C
52 | GTGGTTGCGAAAGCACAC (((..(((....)))))) | -15.6 kcal/mol | 42.7 °C
53 | GTGTAAACGAAAGTTCAC (((..(((....)))))) | -18 kcal/mol | 33.7 °C
54 | GTGTAACGAAAGTTCCAC (((.(((....))).))) | -22.6 kcal/mol | 38.9 °C
55 | GTGTACACGAAAGTGCAC (((..(((....)))))) | -19 kcal/mol | 47.1 °C
56 | GTGTACCGAAAGGTTCAC (((.(((....))).))) | -35.8 kcal/mol | 53.1 °C
57 | GTGTACGAAAGTACAC ((((((....)))))) | -29.7 kcal/mol | 69.1 °C
58 | GTGTACGAAAGTACCAC ((((((....))).))) | -13.3 kcal/mol | 44.4 °C
59 | GTGTACGAAAGTACCCAC ((((((....)))..))) | -10.3 kcal/mol | 31.9 °C
60 | GTGTACGAAAGTACTCAC ((((((....)))..))) | -11.4 kcal/mol | 35.7 °C
61 | GTGTACGAAAGTATCAC ((((((....))).))) | -22.8 kcal/mol | 43.6 °C
62 | GTGTACGCGAAAGCGCAC (((..(((....)))))) | -16.7 kcal/mol | 48.9 °C
63 | GTGTACGGAAACACACAC ((((..(....)..)))) | -12.6 kcal/mol | 31.9 °C
64 | GTGTACTCGAAAGAGCAC (((..(((....)))))) | -21.8 kcal/mol | 43.5 °C
65 | GTGTAGCCGAAAGGCCAC (((..(((....)))))) | -17.3 kcal/mol | 47 °C
66 | GTGTAGCGAAAGCTGCAC (((.(((....))).))) | -36.6 kcal/mol | 63.9 °C
67 | GTGTAGGGAAACCTACGC (.(((((....))))).) | -17.9 kcal/mol | 50 °C
68 | GTGTATGGAAACATACGC (.(((((....))))).) | -20.1 kcal/mol | 48.5 °C

Reference: the array DNA melting data of Ke et al. (doi:10.1101/2024.01.08.574731)
